In ChEMBL document CHEMBL5661974, “Pharmacologic characterization of a potent inhibitor of class I phosphatidylinositide 3-kinases” (Cancer Res, 2007):
Active and inactive are the calls of the source. The rule behind the calls is not given here.

Assays:
A2780 = test: Antiproliferative activity against human A2780 cells harboring PI3KCA/PTEN mutant assessed as cell growth inhibition incubated for 96 hrs by SRB assay; type: functional
OVCAR-3 [1] = conditions: Homo sapiens, dose 100.0 mg/kg, route ip, time 750.0 min
PC-3 = test: Antitumor activity against PTEN null human PC-3 cells xenografted male Ncr model assessed as body weight loss at 30 mg/kg, ip administered twice a daily for 14 days relative to control; conditions: time 14 day
[2] = Clearance in BALB/C mouse plasma at 2.5 mg/kg, iv by LC-MS/MS analysis; type: ADME, organism-based
How it was run: (§1)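 Female BALB/c mice, 6–8 weeks old, given 2.5 mg/kg i.v. in 10% DMSO, 0.5% Tween 20 in saline. Plasma came from serial bleeds; tissues were homogenized in 2 or 3 volumes PBS. Samples were methanol-precipitated with an analogue internal standard, then LC-MS/MS by multiple reaction monitoring against an 8-point external calibration of 2–20,000 nmol/L. Parameters came from WinNonlin noncompartmental analysis, model 201 for plasma and model 200 for tissues.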

U-87 MG [3] = conditions: Homo sapiens, time 24.0 hrs
OVCAR-3 [4] = conditions: Homo sapiens, dose 100.0 mg/kg, route ip
[5] = Half life in BALB/C mouse plasma at 2.5 mg/kg, iv by LC-MS/MS analysis; type: ADME, organism-based; how it was run: as §1
MDA-MB-468 [6] = test: Antitumor activity against PTEN null human MDA-MB-468 cells xenografted female Ncr model assessed as body weight loss at 30 mg/kg, ip administered twice a daily for 14 days relative to control; conditions: time 14 day
OVCAR-3 [7] = test: Antitumor activity against human OVCAR-3 cells xenografted female Ncr model assessed as T/C at 30 mg/kg, ip administered daily for 15 days relative to control; type: functional; conditions: time 15 day
[8] = Drug metabolism in human microsomes incubated for 30 mins by LC-MS/MS analysis; type: ADME, Microsome; conditions: read-out: Drug metabolism
How it was run: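 Mouse or human microsomes incubated 30 min with inhibitor at 1 or 10 μmol/L. Metabolite detection by LC-MS/MS on an ion trap, with a 10–90% methanol gradient over 6 min and scan range 50–1,000 amu.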

[9] = Cmax in BALB/C mouse kidney at 2.5 mg/kg, iv by LC-MS/MS analysis; type: ADME, organism-based; how it was run: as §1
[10] = Cmax in BALB/C mouse plasma at 2.5 mg/kg, iv by LC-MS/MS analysis; type: ADME, organism-based; how it was run: as §1
U-87 MG [11] = test: Antitumor activity against PTEN null human U-87MG cells xenografted female Ncr model assessed as T/C at 70 mg/kg, ip administered once a daily for 14 days relative to control; type: functional, U-87MG ATCC; conditions: time 14 day
[12] = Toxicity in human OVCAR-3 cells xenografted female Ncr model at 15 to 30 mg/kg, ip administered daily for 15 days; type: organism-based; conditions: in vivo, 360 h, dose 15-30 mg/kg, time 15 day
MDA-MB-468 [13] = test: Antitumor activity against PTEN null human MDA-MB-468 cells xenografted female Ncr model assessed as body weight loss at 30 mg/kg, ip administered once a daily for 14 days relative to control; conditions: time 14 day
[14] = Tmax in BALB/C mouse plasma at 2.5 mg/kg, iv by LC-MS/MS analysis; type: ADME, organism-based; how it was run: as §1
U-87 MG [15] = test: Antitumor activity against human U-87MG cells xenografted female Ncr model assessed as ratio of p-AKT Ser473/total AKT at 100 mg/kg, ip by 30 to 60 mins after dosing by electrochemiluminescent immunoassay relative to control; type: functional, U-87MG ATCC; conditions: time 30-60 min
HCT-116 [16] = test: Antitumor activity against PIK3CA mutant human HCT-116 cells xenografted female Ncr model assessed as body weight loss at 30 mg/kg, ip administered once a daily for 14 days relative to control; conditions: time 14 day
[17] = Volume of distribution in BALB/C mouse plasma at 2.5 mg/kg, iv by LC-MS/MS analysis; type: ADME, organism-based; how it was run: as §1
U-87 MG [18] = test: Antitumor activity against PTEN null human U-87MG cells xenografted female Ncr model assessed as body weight loss at 40 mg/kg, ip administered daily for 14 days relative to control; conditions: time 14 day
[19] = Volume of distribution at steady state in BALB/C mouse at 2.5 mg/kg, iv by LC-MS/MS analysis; type: ADME, organism-based; conditions: in vivo, read-out: Vdss; how it was run: as §1
[20] = Inhibition of recombinant PI3K in human U2OS cells expressing GFP-tagged FKHR assessed as redistribution of cytoplasm to the nucleus before IGF-1 stimulation by fluorescence assay; type: cell-based
How it was run: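 U2OS cells expressing GFP-FKHR, cultured in 0.7% serum, treated with inhibitor before IGF-1 stimulation. Nuclear redistribution of GFP was monitored by automated fluorescence imaging, and IC50 was taken from concentration-response curves; Z' above 0.5.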

[21] = AUClast in BALB/C mouse kidney at 2.5 mg/kg, iv by LC-MS/MS analysis; type: ADME, organism-based; how it was run: as §1
U-87 MG [22] = test: Inhibition of cell invasion in human U-87MG cells at 50 nmol/L by transwell assay relative to control
[23] = Antitumor activity against PIK3CA mutant human […] cells xenografted female Ncr model assessed as T/C at 100 mg/kg, ip administered twice a daily for 16 days relative to control; type: functional; conditions: time 16 day
HCT-116 [24] = test: Antitumor activity against PIK3CA mutant human HCT-116 cells xenografted female Ncr model assessed as body weight loss at 30 mg/kg, ip administered twice a daily for 14 days relative to control; conditions: time 14 day
U-87 MG [25] = test: Inhibition of recombinant PI3K in human U-87MG cells assessed as phosphorylation of AKT at Thr308 at 5 times of GI50 concentration within 15 mins treatment by immunoblot analysis; type: cell-based
HCT-116 [26] = test: Antitumor activity against PIK3CA mutant human HCT-116 cells xenografted female Ncr model assessed as T/C at 30 mg/kg, ip administered once a daily for 14 days relative to control; type: functional; conditions: time 14 day
[27] = Tmax in BALB/C mouse plasma at 50 mg/kg, ip by LC-MS/MS analysis; type: ADME, organism-based; conditions: in vivo
How it was run: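 Female BALB/c mice, 6–8 weeks old, dosed i.p. at 50 mg/kg in 20% […] β-cyclodextrin in saline, 0.1 mL/10 g. Serial blood samples; plasma was methanol-precipitated with an analogue internal standard. LC-MS/MS multiple reaction monitoring, external calibration 2–20,000 nmol/L. Noncompartmental analysis, model 200.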

## Oc1cccc(-c2nc(N3CCOCC3)c3oc4ncccc4c3n2)c1 [PI-103]
A2780
  GI50: 500 nM
OVCAR-3 [1]
  inhibition: Active
PC-3
  Body weight loss: <15%
[2]
  clearance: 3.17 mL/min
U-87 MG [3]
  inhibition: Active
OVCAR-3 [4]
  inhibition: Active
[5]
  half-life: 42 min
MDA-MB-468 [6]
  Body weight loss: <15%
OVCAR-3 [7]
  T/C: 62%
[8]
  metabolised at 0.5 h: > 70%
[9]
  Cmax: 2.02 µM
[10]
  Cmax: 4.17 µM
U-87 MG [11]
  T/C: 45.8%
[12]
  Activity: Toxic
MDA-MB-468 [13]
  Body weight loss: <15%
[14]
  Tmax: 0 h
U-87 MG [15]
  Activity: ~50%
HCT-116 [16]
  Body weight loss: <15%
[17]
  Vd: 0.2 L
U-87 MG [18]
  Body weight loss: <15%
[19]
  Vd: 0.052 L
[20]
  IC50: 30 nM
[21]
  AUC(0-t): 0.453 µM·h
U-87 MG [22]
  inhibition at 0.05 µM: 44%
[23]
  T/C: 36%
HCT-116 [24]
  Body weight loss: <15%
U-87 MG [25]
  inhibition: Active
HCT-116 [26]
  T/C: 68%
[27]
  Tmax: 15 min
